Holding throughout (type): functional
Assay [1] can be described thus: Antioxidant activity assessed as superoxide anion radical scavenging activity after 5 mins by spectrophotometry. An outline of the steps:
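Pyrogallol autoxidation at room temperature: sample in DMF at various concentrations added to 0.05 M Tris-HCl with 30 mM 1,2,3-trihydroxybenzene (stock), 5 min reaction, stopped with 8.0 M HCl (stock), A320 read against blank. Scavenging % from absorbance with vs without sample; triplicate; IC50 as concentration scavenging 50% of radicals.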

Assay [2] is described as follows: Antioxidant activity assessed as ABTS radical scavenging activity after 3 mins by spectrophotometry. The method, boiled down: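 ABTS radical cation from 2 mM ABTS stock in PBS pH 7.4 reacted with 70 mM K2S2O8, standing in dark at room temperature 15-16 h; diluted with PBS to A734 0.700 ± 0.030. Sample solutions at several concentrations mixed with radical solution, absorbance read after 3 min at ambient temperature; PBS blank. Triplicate; IC50 as concentration scavenging 50% of radicals.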

A short description of assay [3]: Antioxidant activity assessed as DPPH scavenging activity after 30 mins by spectrophotometry. The method, boiled down:
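Sample in DMF at several concentrations added to 0.004% (w/v) DPPH in ethanol, incubated at 37 °C, A517 read after 30 min. Scavenging % = (Acontrol − Atest)/Acontrol × 100, control lacking scavenger. Triplicate; IC50 as concentration scavenging 50% of radicals.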

Assay [4] is described as follows: Antioxidant activity assessed as hydroxyl radical scavenging activity after 1 hr by spectrophotometry. The method, boiled down: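 Salicylate method: 20 mM sodium salicylate, 1.5 mM FeSO4, sample at various concentrations and 6 mM H2O2 (stock levels) mixed, held 1 h in 37 °C water bath, A510 read against blank. Scavenging % from absorbance with vs without sample; triplicate; IC50 as concentration scavenging 50% of radicals.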

What is called IC50 is the concentration that gives 50% inhibition.

The structures appear in SMILES notation.

As to `NS(=O)(=O)c1ccc(/N=C/c2cc3ccccc3[nH]c2=O)cc1`, the half-inhibitory concentration (IC50) is 169 µM in assay [1] (read-out: IC50), 1610 µM in assay [2], 266 µM in assay [3] (read-out: IC50) and 266 µM in assay [4] (read-out: IC50).

For `Cc1ccc2[nH]c(=O)c(/C=N/Nc3ccc([N+](=O)[O-])cc3)cc2c1`, the half-maximal inhibitory concentration (IC50) entry in assay [1] was “Not Active”; in assay [2], 8.25 µM; in assay [3] (read-out: IC50) it was 109 µM; in assay [4] (read-out: IC50), 350 µM.

Take `O=c1[nH]c2ccccc2cc1/C=N/Cc1ccccc1`: the IC50 was 329 µM in assay [1] (read-out: IC50), 368 µM in assay [2], “Not Active” in assay [3] and 3140 µM in assay [4] (read-out: IC50).

Consider `CCCC/N=C/c1cc2cc(C)ccc2[nH]c1=O`, for which the IC50 amounted to 379 µM in assay [1] (read-out: IC50), 43.3 µM in assay [2], 63.2 µM in assay [3] (read-out: IC50) and 3560 µM in assay [4] (read-out: IC50).

For `Cc1ccc2[nH]c(=O)c(/C=N/NC(=O)CS(N)(=O)=O)cc2c1`, the half-inhibitory concentration (IC50) in assay [1] (read-out: IC50) amounted to 147 µM; in assay [2], 9.17 µM; in assay [3] (read-out: IC50), 3350 µM; in assay [4] (read-out: IC50) it was 5830 µM.

In the case of `O=c1[nH]c2ccccc2cc1/C=N/Nc1ccc([N+](=O)[O-])cc1`, the 50% inhibitory concentration (IC50) result in assay [1] is “Not Active”; in assay [2], 11.4 µM; in assay [3] (read-out: IC50), 170 µM; in assay [4] (read-out: IC50), 245 µM.

As to `O=c1[nH]c2ccccc2cc1/C=N/c1ccccc1O`, the IC50 was determined as 237 µM in assay [1] (read-out: IC50), 11.7 µM in assay [2], 22.8 µM in assay [3] (read-out: IC50) and 1660 µM in assay [4] (read-out: IC50).

Consider `CCCC/N=C/c1cc2ccccc2[nH]c1=O`, for which the half-inhibitory concentration (IC50) in assay [1] (read-out: IC50) was 246 µM; in assay [2] it was 1810 µM; in assay [3] (read-out: IC50), 439 µM; in assay [4] (read-out: IC50) it was 7680 µM.

For the compound `O=c1[nH]c2ccccc2cc1/C=N/Nc1ccccc1`, the IC50 was 306 µM in assay [1] (read-out: IC50), 11.8 µM in assay [2], 76.5 µM in assay [3] (read-out: IC50) and 1000 µM in assay [4] (read-out: IC50).

In the case of `O=c1[nH]c2ccccc2cc1/C=N/c1ccc(O)cc1`, the IC50 was 306 µM in assay [1] (read-out: IC50), 7.15 µM in assay [2], 92.1 µM in assay [3] (read-out: IC50) and “Not Active” in assay [4].

For the compound `Cc1ccc2[nH]c(=O)c(/C=N/O)cc2c1`, the IC50 in assay [1] (read-out: IC50) amounted to 389 µM; in assay [2], 38.9 µM; in assay [3] (read-out: IC50) it was 160 µM; in assay [4] (read-out: IC50), 1980 µM.

With `Cc1ccc2[nH]c(=O)c(/C=N/Cc3ccccc3)cc2c1`, the 50% inhibitory concentration (IC50) in assay [1] (read-out: IC50) is 310 µM; in assay [2] it was 607 µM; in assay [3] it was “Not Active”; in assay [4] (read-out: IC50), 6920 µM.

With `Cc1ccc2[nH]c(=O)c(/C=N/N)cc2c1`, the IC50 came to 153 µM in assay [1] (read-out: IC50), 11.3 µM in assay [2], 641 µM in assay [3] (read-out: IC50) and 790 µM in assay [4] (read-out: IC50).

For the compound `O=c1[nH]c2ccccc2cc1/C=N/Nc1ccc([N+](=O)[O-])cc1[N+](=O)[O-]`, the half-maximal inhibitory concentration (IC50) entry in assay [1] is “Not Active”; in assay [2] it was 142 µM; in assay [3] (read-out: IC50) it was 190 µM; in assay [4] (read-out: IC50), 375 µM.

Turning to `N/N=C/c1cc2ccccc2[nH]c1=O`, the IC50 in assay [1] (read-out: IC50) is 184 µM; in assay [2], 20.6 µM; in assay [3] (read-out: IC50), 729 µM; in assay [4] (read-out: IC50), 365 µM.

`Cc1ccc2[nH]c(=O)c(/C=N/Nc3ccc([N+](=O)[O-])cc3[N+](=O)[O-])cc2c1`: the half-inhibitory concentration (IC50) entry is “Not Active” in assay [1], 144 µM in assay [2], “Not Active” in assay [3] and 749 µM in assay [4] (read-out: IC50).

As to `Cc1ccc2[nH]c(=O)c(/C=N/NC(=O)Cc3ccncc3)cc2c1`, the IC50 was 209 µM in assay [1] (read-out: IC50), 882 µM in assay [2], 3580 µM in assay [3] (read-out: IC50) and 4690 µM in assay [4] (read-out: IC50).

Turning to `O=c1[nH]c2ccccc2cc1/C=N/CCO`, the IC50 in assay [1] (read-out: IC50) is 467 µM; in assay [2], 1210 µM; in assay [3], “Not Active”; in assay [4] (read-out: IC50), 3310 µM.

With `Cc1ccc2[nH]c(=O)c(/C=N/c3ccc(S(N)(=O)=O)cc3)cc2c1`, the concentration for half-maximal inhibition (IC50) in assay [1] (read-out: IC50) is 258 µM; in assay [2] it was 1200 µM; in assay [3], “Not Active”; in assay [4] it was “Not Active”.

With `Cc1ccc2[nH]c(=O)c(/C=N/CCO)cc2c1`, the IC50 in assay [1] (read-out: IC50) turned out to be 1480 µM; in assay [2], 1190 µM; in assay [3] (read-out: IC50), 498 µM; in assay [4] (read-out: IC50), 4180 µM.

With `O=C1O[C@H]([C@@H](O)CO)C(O)=C1O` [ASCORBIC ACID], the half-maximal inhibitory concentration (IC50) in assay [1] (read-out: IC50) is 15.6 µM; in assay [2] it was 12.8 µM; in assay [3] (read-out: IC50) it was 43.8 µM; in assay [4] (read-out: IC50), 73.8 µM.

For the compound `Cc1ccc2[nH]c(=O)c(/C=N/c3ccccc3O)cc2c1`, the IC50 in assay [1] (read-out: IC50) was determined as 286 µM; in assay [2], 8.24 µM; in assay [3] (read-out: IC50), 26.2 µM; in assay [4] (read-out: IC50), 1350 µM.

For the compound `NS(=O)(=O)CC(=O)N/N=C/c1cc2ccccc2[nH]c1=O`, the IC50 was determined as 256 µM in assay [1] (read-out: IC50), 8.91 µM in assay [2], 1290 µM in assay [3] (read-out: IC50) and 8730 µM in assay [4] (read-out: IC50).

Consider `Cc1ccc2[nH]c(=O)c(/C=N/c3ccc(C(=O)O)cc3)cc2c1`, for which the IC50 was 409 µM in assay [1] (read-out: IC50), 222 µM in assay [2], “Not Active” in assay [3] and “Not Active” in assay [4].

On to `O=C(O)c1ccc(/N=C/c2cc3ccccc3[nH]c2=O)cc1`, for which the IC50 is 381 µM in assay [1] (read-out: IC50), 438 µM in assay [2], 1660 µM in assay [3] (read-out: IC50) and “Not Active” in assay [4].

Take `Cc1ccc2[nH]c(=O)c(/C=N/Nc3ccccc3)cc2c1`: the concentration for half-maximal inhibition (IC50) is 309 µM in assay [1] (read-out: IC50), 8.47 µM in assay [2], 62.4 µM in assay [3] (read-out: IC50) and 1470 µM in assay [4] (read-out: IC50).

As for `O=c1[nH]c2ccccc2cc1/C=N/O`, the IC50 was 463 µM in assay [1] (read-out: IC50), 31.8 µM in assay [2], 118 µM in assay [3] (read-out: IC50) and 2010 µM in assay [4] (read-out: IC50).

As for `O=C(Cc1ccncc1)N/N=C/c1cc2ccccc2[nH]c1=O`, the half-maximal inhibitory concentration (IC50) in assay [1] (read-out: IC50) was 197 µM; in assay [2], 485 µM; in assay [3] (read-out: IC50), 2850 µM; in assay [4] (read-out: IC50), 5090 µM.

Consider `Cc1cc(C(C)(C)C)c(O)c(C(C)(C)C)c1` [BUTYLATED HYDROXYTOLUENE], for which the 50% inhibitory concentration (IC50) in assay [1] (read-out: IC50) was found to be 254 µM; in assay [2], 37 µM; in assay [3] (read-out: IC50), 65.8 µM; in assay [4] (read-out: IC50), 24700 µM.

In the case of `Cc1ccc2[nH]c(=O)c(/C=N/c3ccc(O)cc3)cc2c1`, the half-inhibitory concentration (IC50) in assay [1] (read-out: IC50) is 235 µM; in assay [2], 5.24 µM; in assay [3] (read-out: IC50) it was 88.5 µM; in assay [4], “Not Active”.
